Data on 31 molecules can be found in PubChem BioAssay AID624466 (The Scripps Research Institute Molecular Screening Center, 2012).

Molecules are shown by their SMILES. Hit rate of the full screen: of about 360,000 compounds, about 5,400 (1.5%) were called active. The sample as a whole holds a higher share of actives than the screen did. A number with no mark means an inactive call.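 How the source made its calls: active means inhibition above a per-plate cutoff, the mean inhibition of test compounds on that plate plus 3 SD (cut at about 49% in these data); inactive means the rest.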

By inhibition is commonly meant the relative decrease from the control value, in per cent.

Sequence of Trace amine-associated receptor 1 (Homo sapiens) (Q96RJ0 whole entry, looked up): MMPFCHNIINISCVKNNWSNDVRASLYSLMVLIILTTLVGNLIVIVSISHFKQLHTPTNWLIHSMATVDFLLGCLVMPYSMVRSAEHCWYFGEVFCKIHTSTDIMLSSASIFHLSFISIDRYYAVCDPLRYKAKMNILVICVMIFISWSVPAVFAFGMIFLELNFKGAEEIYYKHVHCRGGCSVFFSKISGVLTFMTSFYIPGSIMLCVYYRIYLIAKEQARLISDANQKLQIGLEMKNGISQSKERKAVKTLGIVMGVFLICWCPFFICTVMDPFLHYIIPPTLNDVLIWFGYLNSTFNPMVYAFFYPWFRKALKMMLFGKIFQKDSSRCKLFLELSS

The assay addresses Trace amine-associated receptor 1 (Homo sapiens) (UniProt Q96RJ0). Briefly: human TAAR1 antagonists, primary screen, Fluo-8 calcium fluorescence, CHO RD-HGA16 cells (AID 624466).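 Further: 0% = DMSO plus EC80 beta-PEA response and 100% = DMSO alone without agonist.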 As to conditions: CHO RD-HGA16 TAAR1, Fluo-8 calcium fluorescence, antagonist; at 3 µM; active compounds read high. The method, boiled down: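 Test system: CHO RD-HGA16 cells bearing hTAAR1 | Reagent: β-PEA, EC80 | Compound dosing: 3 µM, single point | Schedule: Dye loading 75 min at 37 °C, then 30 min room temperature | Signal: Calcium fluorescence with Fluo-8 | Evaluation: Percent inhibition of PEA-evoked calcium signal, max/basal emission ratio | Control set: DMSO-only wells and EC80 β-PEA-stimulated wells | Repeats: Singlicate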
For `O=c1[nH]c2ccccc2n1C1CCN(C(c2ccccc2)c2nnnn2Cc2ccccc2)CC1` (stereo unspecified), the inhibition was 52.2% (active).
On to `COC(=O)C1=C(c2ccc(-c3ccccc3)c(F)c2)C[C@@H]2CC[C@H]1N2C(=O)NCc1ccc(F)cc1`, for which the inhibition was -7.93%.
In the case of `CCCCC(=O)N/N=C/c1c(O)n(CC)c(=S)n(CC)c1=O`, the inhibition was 63.8% (active).
Regarding `Cc1cc(N2CCNC[C@@H]2C)ccc1N1CC[C@H](O)C1`, the inhibition was -25.4%.
As for `COC(=O)C1=C(c2ccc(F)cc2OCc2ccccc2)C[C@@H]2CC[C@H]1N2C(=O)NCc1ccc(C(C)(C)C)cc1`, the figure is 12.1%; as for `CCCCCCN=C(CC)c1c(O)n(CCCC)c(=O)[nH]c1=O`, 4.8%; as for `CN1CCC(OC(=O)c2cccc(F)c2)CC1`, -5.85%.
`CSc1nc2ccc(C)cc2c(=O)n1-c1cccnc1`: the inhibition is -37.6%.
As for `CCOC(=O)C1SC2(C(F)(F)C(F)F)CC1(O)c1c(c(OC)c3occc3c1OC)O2` (stereo unspecified), the figure is 65.5% (active).
Regarding `COC(=O)C1=C(c2ccc(F)cc2OCc2ccccc2)C[C@@H]2CC[C@H]1N2C(=O)NCc1ccc(Cl)cc1`, the inhibition is 52.3% (active).
`Cc1cc(-c2ccc(N)c(C)c2)ccc1N`: the inhibition is 6.17%.
`COC(=O)C1=C(c2ccccc2OCc2ccccc2)C[C@@H]2CC[C@H]1N2C(=O)NCc1ccc(OC)cc1`: the inhibition was 56.6% (active).
For `CCN(CC)C(=O)[C@@H]1C=C2c3cccc4[nH]c(Br)c(c34)C[C@H]2N(C)C1`, the inhibition was -12.3%.
As for `COC(=O)C1=C(c2cccc(OCc3ccccc3)c2)C[C@@H]2CC[C@H]1N2C(=O)NCc1ccc(Br)cc1`, the figure is -0.83%; as for `COC(=O)C1=C(c2ccc(Cl)c(C(F)(F)F)c2)C[C@@H]2CC[C@H]1N2C(=O)NC1CC1`, 36.7%; as for `c1cc2c(cc1CCNC1CCCCCC1)OCO2`, -6.33%.
Turning to `c1ccc(CCN2CCC3(CC2)OCCO3)cc1`, the inhibition was -16.1%.
Turning to `Brc1ccc2c(c1)CNCc1cnnn1-2`, the inhibition was -22.5%.
As for `COc1cc(C(c2c(O)c3ccccc3oc2=O)c2c(C)n(C)n(-c3ccccc3)c2=O)ccc1O` (stereo unspecified), the figure is 3.68%.
Turning to `Clc1ccc([C@@H]2CC3CCC2N3)cn1` (stereo partly specified), the inhibition is -10.7%.
For the molecule `O=c1[nH]c(=O)n(CCc2ccc(F)cc2)c(O)c1/C=N/N1CCCCC1`, the inhibition is -33.7%.
Regarding `CCCCC(=O)N/N=C/c1c(O)n(CCC2=CCCCC2)c(=O)[nH]c1=O`, the inhibition is -20.4%.
As for `O=C1NCN(c2ccccc2)C12CCN(C(c1cccs1)c1nnnn1C1CCCCC1)CC2` (stereo unspecified), the inhibition is 8.02%.
For the molecule `CCC(=NCCc1ccccc1)c1c(O)n(C2CCCCC2)c(=O)[nH]c1=O`, the inhibition is 60.3% (active).
Regarding `COc1ccc(CN2CCN(c3ccccc3F)CC2)c(OC)c1`, the inhibition was -21.7%.
For the molecule `OC(CNC1CCCCC1)c1ccccc1` (stereo unspecified), the inhibition is -11.8%.
With `CSCCC(c1nnnn1C(C)(C)C)N1CCC(n2c(=O)[nH]c3ccccc32)CC1` (stereo unspecified), the inhibition was 52.1% (active).
As to `CCN(CC)C(=O)Oc1ccc(NC(=O)N2CCOCC2)cc1`, the inhibition was -5.87%.
As for `Cc1cccc(NC(=O)OC2CN3CCC2CC3)c1` (stereo unspecified), the figure is -7.58%.
In the case of `O=C1C2(Cl)C3(Cl)C4(Cl)C(Cl)(Cl)C5(Cl)C3(Cl)C1(Cl)C5(Cl)C24Cl` (stereo unspecified), the inhibition was 64.1% (active).
Turning to `CCCCCn1c(=O)c(C(=O)NCc2ccccn2)c(O)c2ccccc21`, the inhibition is 9.96%.
